Assay results published in ChEMBL document CHEMBL4813935, “Cyclotides from Brazilian Palicourea sessilis and Their Effects on Human Lymphocytes” (J Nat Prod, 2021).
Positions of bridges follow the written chain, without caps; N, C: chain ends. Residues, ends and D or L forms follow the SMILES beside them.

Legend:
[1] = Inhibition of anti-human CD3/CD28/mAbs-stimulated human T-lymphocutes proliferation after 72 hrs by CFSE staining based flow cytometric analysis; format: functional, tissue-based; settings: T-cell
How it was run: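 PBMC from healthy donor venous blood, density-gradient isolated; 5 × 10^6 cells/mL labelled with CFSE (1:1000 of 5 mM stock), 10 min at 37 °C, washed. Stimulated with anti-CD3 (OKT3) and anti-CD28 (28.6), each 100 ng/mL, with peptide at 1–30 μM for 72 h at 37 °C, 5% CO2. Division read by flow cytometry, normalised to stimulated untreated cells (100%); four independent experiments.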

[2] = Cytotoxicity against human HT-29 cells assessed as reduction in cell viability measured after 48 hrs by MTT assay; format: cell-based
How it was run: (§1)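 Cells seeded at 5.0 × 10^3 per well; medium was refreshed the day after plating, then peptides were added at final 0.78–100 μM, with 0.1% (v/v) Triton X-100 as positive control. Incubation was 48 h, then MTT (5 mg/mL in PBS) for 3 h. Formazan was dissolved in DMSO and read at 600 nm. Triplicate experiments; CC50 from log(inhibitor) vs normalized response (variable slope) fit.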

[3] = Cytotoxicity against HUVEC assessed as reduction in cell viability measured after 48 hrs by MTT assay; format: cell-based; settings: human; how it was run: as §1
T-cell line = test: Immunosuppressive activity in anti-CD3/anti-CD28-stimulated human T-lymphocytes assessed as inhibition of cell proliferation after 72 hrs by CFSE staining based flow cytometric analysis; format: functional
How it was run: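 Donor PBMC were isolated on a density gradient and CFSE-stained for 10 min at 37 °C. Cells were stimulated with anti-CD3 (OKT3) and anti-CD28 mAbs, 100 ng/mL each, and exposed to peptides at 1–30 μM for 72 h at 37 °C, 5% CO2. Division was read by flow cytometry and normalized to stimulated untreated cells (100%). Four independent experiments, mean ± SD.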

[4] = Hemolytic activity against human RBC assessed as concentration required to cause 50% hemolysis measured after 1 hr; format: cell-based, Erythrocyte; settings: red blood cells (erythrocytes), read-out: CC50
How it was run: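 Donor human red blood cells were washed in PBS and diluted to 0.25% (v/v). Peptides were serially diluted from water to eight concentrations, 0.187–24 μM. Incubation was 1 h at 37 °C; PBS served as negative control and 1% Triton-X as positive control. Supernatant absorbance was read at 415 nm. CC50 (50% lysis) from log(agonist) vs response (variable slope) fit; n = 3.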

SMILES	IC50 [1]	CC50 at 48 h [2]	CC50 at 48 h [3]	IC50 (T-cell line)	HC50 at 1 h [4]
CC(C)C[C@@H]1NC(=O)CNC(=O)[C@H](CC(N)=O)NC(=O)[C@H](CCCNC(=N)N)NC(=O)[C@H]([C@@H](C)O)NC(=O)[C@@H]2CSSC[C@@H]3NC(=O)[C@H]([C@@H](C)O)NC(=O)CNC(=O)CNC(=O)[C@H](C(C)C)NC(=O)[C@@H]4CSSC[C@H](NC(=O)[C@H]([C@@H](C)O)NC(=O)[C@H](CSSC[C@H](NC(=O)[C@H](C(C)C)NC(=O)[C@@H]5CCCN5C1=O)C(=O)NCC(=O)N[C@@H](CCC(=O)O)C(=O)N[C@@H]([C@@H](C)O)C(=O)N4)NC(=O)CNC(=O)[C@@H]1CCCN1C(=O)[C@H]([C@@H](C)O)NC(=O)[C@H](CC(N)=O)NC3=O)C(=O)N[C@@H](CO)C(=O)N[C@@H](Cc1c[nH]c3ccccc13)C(=O)N1CCC[C@H]1C(=O)N[C@@H](C(C)C)C(=O)N2	1.9 µM	> 10 µM	5.1 µM	–	–
CC[C@H](C)[C@@H]1NC(=O)[C@@H]2CCCN2C(=O)[C@H](Cc2c[nH]c3ccccc23)NC(=O)[C@H](CO)NC(=O)[C@@H]2CSSC[C@@H]3NC(=O)[C@H]([C@@H](C)O)NC(=O)[C@H](CCC(=O)O)NC(=O)CNC(=O)[C@@H]4CSSC[C@H](NC(=O)CNC(=O)[C@@H]5CCCN5C(=O)[C@H]([C@@H](C)O)NC(=O)[C@H](CC(N)=O)NC(=O)[C@H](CSSC[C@H](NC1=O)C(=O)N[C@@H]([C@@H](C)O)C(=O)N[C@@H](CCCNC(=N)N)C(=O)N[C@@H](CC(N)=O)C(=O)NCC(=O)N[C@@H](CC(C)C)C(=O)N1CCC[C@H]1C(=O)N[C@@H](C(C)C)C(=O)N4)NC(=O)[C@H]([C@@H](C)O)NC(=O)CNC(=O)CNC(=O)[C@H](C(C)C)NC3=O)C(=O)N[C@@H](C(C)C)C(=O)N2	–	> 10 µM	7.5 µM	2.3 µM	14.6 µM
CC[C@H](C)[C@@H]1NC(=O)[C@@H]2CCCN2C(=O)[C@H](Cc2c[nH]c3ccccc23)NC(=O)[C@H](C)NC(=O)[C@@H]2CSSC[C@@H]3NC(=O)[C@H]([C@@H](C)O)NC(=O)[C@H](CCC(=O)O)NC(=O)CNC(=O)[C@@H]4CSSC[C@H](NC(=O)CNC(=O)[C@@H]5CCCN5C(=O)[C@H]([C@@H](C)O)NC(=O)[C@H](CC(N)=O)NC(=O)[C@H](CSSC[C@H](NC1=O)C(=O)N[C@@H]([C@@H](C)O)C(=O)N[C@@H](CCCNC(=N)N)C(=O)N[C@@H](CC(N)=O)C(=O)NCC(=O)N[C@@H](CC(C)C)C(=O)N1CCC[C@H]1C(=O)N[C@@H](C(C)C)C(=O)N4)NC(=O)[C@H]([C@@H](C)O)NC(=O)CNC(=O)CNC(=O)[C@H](C(C)C)NC3=O)C(=O)N[C@@H](C(C)C)C(=O)N2	–	6.1 µM	5.3 µM	1.6 µM	33.5 µM
CC(C)C[C@@H]1NC(=O)CNC(=O)[C@H](CC(N)=O)NC(=O)[C@H](CCCNC(=N)N)NC(=O)[C@H]([C@@H](C)O)NC(=O)[C@@H]2CSSC[C@@H]3NC(=O)[C@H]([C@@H](C)O)NC(=O)CNC(=O)CNC(=O)[C@H](C(C)C)NC(=O)[C@@H]4CSSC[C@H](NC(=O)[C@H](C(C)C)NC(=O)[C@H](CSSC[C@H](NC(=O)[C@H](C(C)C)NC(=O)[C@@H]5CCCN5C1=O)C(=O)NCC(=O)N[C@@H](CCC(=O)O)C(=O)N[C@@H]([C@@H](C)O)C(=O)N4)NC(=O)CNC(=O)[C@@H]1CCCN1C(=O)[C@H]([C@@H](C)O)NC(=O)[C@H](CC(N)=O)NC3=O)C(=O)N[C@@H](CO)C(=O)N[C@@H](Cc1c[nH]c3ccccc13)C(=O)N1CCC[C@H]1C(=O)N[C@@H](C(C)C)C(=O)N2	–	5.5 µM	5.2 µM	4.5 µM	39.5 µM
CC(C)C[C@@H]1NC(=O)CNC(=O)[C@H](CC(N)=O)NC(=O)[C@H](CCCNC(=N)N)NC(=O)[C@H]([C@@H](C)O)NC(=O)[C@@H]2CSSC[C@@H]3NC(=O)[C@H]([C@@H](C)O)NC(=O)CNC(=O)CNC(=O)[C@H](C(C)C)NC(=O)[C@@H]4CSSC[C@H](NC(=O)[C@H](CO)NC(=O)[C@H](CSSC[C@H](NC(=O)[C@H](C(C)C)NC(=O)[C@@H]5CCCN5C1=O)C(=O)NCC(=O)N[C@@H](CCC(=O)O)C(=O)N[C@@H]([C@@H](C)O)C(=O)N4)NC(=O)CNC(=O)[C@@H]1CCCN1C(=O)[C@H]([C@@H](C)O)NC(=O)[C@H](CC(N)=O)NC3=O)C(=O)N[C@@H](CO)C(=O)N[C@@H](Cc1c[nH]c3ccccc13)C(=O)N1CCC[C@H]1C(=O)N[C@@H](C(C)C)C(=O)N2	–	7.3 µM	> 10 µM	–	49.6 µM
CC(C)C[C@@H]1NC(=O)CNC(=O)[C@H](CC(N)=O)NC(=O)[C@H](CCCNC(=N)N)NC(=O)[C@H](CCCCN)NC(=O)[C@@H]2CSSC[C@@H]3NC(=O)[C@H](CO)NC(=O)CNC(=O)[C@H]([C@@H](C)O)NC(=O)[C@H](C(C)C)NC(=O)[C@@H]4CSSC[C@H](NC(=O)[C@H](CO)NC(=O)[C@H](CSSC[C@H](NC(=O)[C@H](C(C)C)NC(=O)[C@@H]5CCCN5C1=O)C(=O)NCC(=O)N[C@@H](CCC(=O)O)C(=O)N[C@@H]([C@@H](C)O)C(=O)N4)NC(=O)CNC(=O)[C@@H]1CCCN1C(=O)[C@H]([C@@H](C)O)NC(=O)[C@H](Cc1ccc(O)cc1)NC3=O)C(=O)N[C@@H](CO)C(=O)N[C@@H](Cc1c[nH]c3ccccc13)C(=O)N1CCC[C@H]1C(=O)N[C@@H](C(C)C)C(=O)N2	–	5.6 µM	> 10 µM	–	51.7 µM
CC[C@H](C)[C@@H]1NC(=O)[C@@H]2CCCN2C(=O)[C@H](Cc2c[nH]c3ccccc23)NC(=O)[C@H](CO)NC(=O)[C@@H]2CSSC[C@@H]3NC(=O)[C@H]([C@@H](C)O)NC(=O)[C@H](CCC(=O)O)NC(=O)CNC(=O)[C@@H]4CSSC[C@H](NC(=O)CNC(=O)[C@@H]5CCCN5C(=O)[C@H]([C@@H](C)O)NC(=O)[C@H](CC(N)=O)NC(=O)[C@H](CSSC[C@H](NC1=O)C(=O)N[C@@H]([C@@H](C)O)C(=O)N[C@@H](CCCNC(=N)N)C(=O)N[C@@H](CC(N)=O)C(=O)NCC(=O)N[C@@H](CC(C)C)C(=O)N1CCC[C@H]1C(=O)N[C@@H]([C@@H](C)O)C(=O)N4)NC(=O)[C@H]([C@@H](C)O)NC(=O)CNC(=O)CNC(=O)[C@H](C(C)C)NC3=O)C(=O)N[C@@H](C(C)C)C(=O)N2 (cyclo(CGETCVGGTCNTPGCVCSWPICTRNGLPT); disulfide 1-15, 5-17, 10-22)	–	8.4 µM	> 10 µM	7.1 µM	62.8 µM
